Laboratory results as given in ChEMBL document CHEMBL4028861, “Selective Nonsteroidal Glucocorticoid Receptor Modulators for the Inhaled Treatment of Pulmonary Diseases” (J Med Chem, 2017).
≈ marks a conversion by molar mass, not a printed value.

Assays:
[1] = Intrinsic clearance in human hepatocytes assessed per million cells; format: ADME, cell-based, Hepatocyte; details: read-out: CLH
[2] = Lipophilicity, log D of the compound by chromatography; format: physicochemical
[3] = Solubility of the compound in phosphate buffer at pH 7.4 using liquid sample at 20 degreeC; format: physicochemical
How it was run: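 Solubility measured in 0.1 M phosphate buffer at pH 7.4 and 20 °C, starting from a 10 mM DMSO stock solution.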

[4] = Solubility of the compound in phosphate buffer at pH 7.4 using solid sample at 23 degreeC; format: physicochemical
How it was run: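 Solubility measured in 0.1 M phosphate buffer at pH 7.4 and 23 °C, starting from crystalline solid.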

Row | hepatocyte CLint [1] | chromatographic logD [2] | solubility [3] | solubility thermodynamic [4] | Structure (SMILES)
1 | < 2.7 µL/min/1e6 cells | 3.8 | 1 µM (≈ 0.597 µg/mL) | 0.34 µM (≈ 0.203 µg/mL) | C[C@H](NC(=O)C(C)(F)F)[C@H](Oc1ccc2c(cnn2-c2cccc(C(=O)NC3CCS(=O)(=O)C3)c2)c1)c1ccccc1 (stereo partly drawn)
2 | 14 µL/min/1e6 cells | 5.7 |  |  | C[C@H](NC(=O)C(C)(F)F)[C@H](Oc1ccc2c(cnn2-c2ccc(F)cc2)c1)c1ccc2c(c1)OCC2
3 | 17 µL/min/1e6 cells | 3.6 | 0.16 µM (≈ 0.0993 µg/mL) | 0.22 µM (≈ 0.137 µg/mL) | C[C@H](NC(=O)C(C)(F)F)[C@H](Oc1ccc2c(cnn2-c2cccc(C(=O)N[C@@H]3CCOC3=O)c2)c1)c1ccc2c(c1)OCCO2
4 | < 2.7 µL/min/1e6 cells |  |  |  | C[C@H](NC(=O)C(F)(F)F)[C@H](Oc1ccc2c(cnn2-c2ccc(F)cc2)c1)c1cccc(OS(=O)(=O)O)c1
5 | 20 µL/min/1e6 cells | 5.4 |  |  | C[C@H](NC(=O)C(C)(F)F)[C@H](Oc1ccc2c(cnn2-c2ccc(F)cc2)c1)c1ccc2c(c1)COCO2
6 | < 2.1 µL/min/1e6 cells | 6.1 |  |  | C[C@H](NC(=O)C(F)(F)F)[C@H](Oc1ccc2c(cnn2-c2ccc(F)cc2)c1)c1ccccc1
7 | 20 µL/min/1e6 cells | 3.4 |  |  | CCCC1O[C@@H]2C[C@H]3[C@@H]4CCC5=CC(=O)C=C[C@]5(C)[C@H]4[C@@H](O)C[C@]3(C)[C@]2(C(=O)CO)O1 (stereo partly drawn) [BUDESONIDE]
8 | 30 µL/min/1e6 cells | 3.7 | 1.3 µM (≈ 0.789 µg/mL) | 0.09 µM (≈ 0.0546 µg/mL) | C[C@H](NC(=O)C(C)(F)F)[C@H](Oc1ccc2c(cnn2-c2cccc(C(=O)N[C@H]3CCOC3)c2)c1)c1ccc2c(c1)OCCO2
9 | 26 µL/min/1e6 cells | 3.6 | 0.11 µM (≈ 0.0667 µg/mL) | 0.03 µM (≈ 0.0182 µg/mL) | C[C@H](NC(=O)C(C)(F)F)[C@H](Oc1ccc2c(cnn2-c2cccc(C(=O)N[C@H]3CCOC3)c2)c1)c1ccc2c(c1)OCOC2
10 |  | 5.7 |  |  | C[C@H](NC(=O)C(F)(F)F)[C@H](Oc1ccc2c(cnn2-c2ccc(F)cc2)c1)c1ccc2c(c1)OCCO2
11 | 11 µL/min/1e6 cells | 2.9 | 47 µM (≈ 29.8 µg/mL) |  | C[C@H](NC(=O)C(C)(F)F)[C@H](Oc1ccc2c(cnn2-c2cccc(C(=O)N3CCC[C@@H]3C(N)=O)c2)c1)c1ccc2c(c1)OCCO2
12 | 33 µL/min/1e6 cells | 5 |  |  | C[C@H](NC(=O)C(F)(F)F)[C@H](Oc1ccc2c(cnn2-c2ccc(F)cc2)c1)c1cccc(O)c1
13 | 15 µL/min/1e6 cells | 5.4 |  |  | C[C@H](NC(=O)C(C)(F)F)[C@H](Oc1ccc2c(cnn2-c2ccc(F)cc2)c1)c1ccc2c(c1)OCOC2
14 |  | 3.3 | 85 µM (≈ 48.9 µg/mL) |  | C[C@H](NC(=O)C(C)(F)F)[C@H](Oc1ccc2c(cnn2-c2cccc(C(=O)N3CCC[C@H]3C(N)=O)c2)c1)c1ccccc1
15 | 9.7 µL/min/1e6 cells | 2.9 | 19 µM (≈ 12 µg/mL) |  | C[C@H](NC(=O)C(C)(F)F)[C@H](Oc1ccc2c(cnn2-c2cccc(C(=O)N3CCC[C@@H]3C(N)=O)c2)c1)c1ccc2c(c1)OCOC2
16 | < 2.7 µL/min/1e6 cells | 3.3 | 36 µM (≈ 20.7 µg/mL) |  | C[C@H](NC(=O)C(C)(F)F)[C@H](Oc1ccc2c(cnn2-c2cccc(C(=O)N3CCC[C@@H]3C(N)=O)c2)c1)c1ccccc1
17 |  | 3.9 | 2 µM (≈ 1.13 µg/mL) | 0.12 µM (≈ 0.0675 µg/mL) | C[C@H](NC(=O)C(C)(F)F)[C@H](Oc1ccc2c(cnn2-c2cccc(C(=O)N[C@@H]3CCOC3=O)c2)c1)c1ccccc1
18 | 23 µL/min/1e6 cells | 3.6 | 0.01 µM (≈ 0.00655 µg/mL) | 0.68 µM (≈ 0.445 µg/mL) | C[C@H](NC(=O)C(C)(F)F)[C@H](Oc1ccc2c(cnn2-c2cccc(C(=O)N[C@H]3CCS(=O)(=O)C3)c2)c1)c1ccc2c(c1)OCCO2
